# Reference: ChEMBL document CHEMBL1124543, “Antiulcer agents. 4. Conformational considerations and the antiulcer activity of substituted imidazo[1,2-a]pyridines and related analogues” (1989)
# Legend:
# Format in all cases: functional
# Rattus norvegicus [1] = test: Effective dose inhibiting ethanol-induced lesions was determined 1 h, after oral administration of absolute ethanol in rat
# In short: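 Rats fasted and water-deprived 20 h; compound in 0.4% methylcellulose/saline given orally (1–30 mg/kg) 30 min before oral absolute ethanol (1 mL). Killed 1 h after ethanol; stomach opened along greater curvature, linear hemorrhagic lesion lengths summed per stomach. ED50 for lesion inhibition by regression analysis.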
# Canis familiaris [2] = test: Inhibition of histamine stimulated gastric acid secretion in adult mongrel dogs at 2 mg/kg i.v.; conditions: Canis lupus familiaris, Stomach, route intravenous
# In short: (§1)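 Mongrel dogs with surgically prepared Heidenhain pouches under histamine infusion; compound given iv (0.1–5 mg/kg) 1 h after infusion start. Pouch juice collected every 30 min, volume recorded, aliquot titrated for acid; outputs summed over 3 h post-dose, compared with the same animal's control. ED50 by linear regression.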
# Rattus norvegicus [3] = test: Antisecretory activity of intraperitoneally injected compound (40 mg/kg) in pylorus-ligated rat
# In short: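 Rats fasted 24 h, anesthetized, pylorus ligated; compound in 2.5% Tween 80 given ip (0.5 mL/200 g) at ligation. Killed 4 h later; gastric contents volume recorded, aliquots titrated with 0.1 N NaOH for acid output. Six rats per compound, eight controls; percent inhibition computed, Student's t test.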
# Canis familiaris [4] = test: Inhibition of histamine stimulated gastric acid secretion in adult mongrel dogs at 5 mg/kg i.v.; conditions: Canis lupus familiaris, Stomach, route intravenous; in short: as §1
# Canis familiaris [5] = test: Inhibition of histamine stimulated gastric acid secretion in adult mongrel dogs at 4 mg/kg administered perorally; conditions: Canis lupus familiaris, Stomach, route oral
# In short: (§2)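 Heidenhain pouch mongrel dogs receiving histamine infusion; compound given orally by gavage 1 h after infusion began. Acid output from 30-min collections (volume, titrated aliquot) summed for 3 h after dosing, each dog its own control. ED50 derived by linear regression from percent inhibition across doses.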
# Canis familiaris [6] = test: Inhibition of histamine stimulated gastric acid secretion in adult mongrel dogs at 1 mg/kg i.v.; conditions: Canis lupus familiaris, Stomach, route intravenous; in short: as §1
# Canis familiaris [7] = test: Effective dose required to reduce acid out put when administered perorally in dog; conditions: Canis lupus familiaris, po; in short: as §2
# Canis familiaris [8] = test: Effective dose required to reduce acid out put when administered intravenously in dog; conditions: Canis lupus familiaris, iv; in short: as §1
# Canis familiaris [9] = test: Inhibition of histamine stimulated gastric acid secretion in adult mongrel dogs at 8 mg/kg compound administered perorally; conditions: Canis lupus familiaris, Stomach, route oral; in short: as §2
# Canis familiaris [10] = test: Inhibition of histamine stimulated gastric acid secretion in adult mongrel dogs at 2 mg/kg compound administered perorally; conditions: Canis lupus familiaris, Stomach, route oral; in short: as §2
# Canis familiaris [11] = test: Effective dose required to reduce acid out put when administered intravenously in dog;Value ranges from […]; conditions: Canis lupus familiaris, iv; in short: as §1
# Canis familiaris [12] = test: Effective dose required to reduce acid out put when administered perorally in dog;Value ranges from(1.6-13.4).; conditions: Canis lupus familiaris, po; in short: as §2
# Canis familiaris [13] = test: Inhibition of histamine stimulated gastric acid secretion in adult mongrel dogs at 0.1 mg/kg compound administered intravenously; conditions: Canis lupus familiaris, Stomach, route intravenous; in short: as §1
# Canis familiaris [14] = test: Effective dose required to reduce acid out put when administered perorally in dog;Value ranges from (2.3-58.2); conditions: Canis lupus familiaris, po; in short: as §2
Structure (SMILES),ED50 (Rattus norvegicus [1]) [mg/kg],inhibition in vivo at 2 mg/kg (Canis familiaris [2]) [%],Inhibition (Rattus norvegicus [3]) [%],inhibition in vivo at 5 mg/kg (Canis familiaris [4]) [%],inhibition in vivo at 4 mg/kg (Canis familiaris [5]) [%],inhibition in vivo at 1 mg/kg (Canis familiaris [6]) [%],inhibition in vivo at 8 mg/kg (Canis familiaris [9]) [%],further results
C(=C/c1cccn2c3c(nc12)CCCC3)/c1ccccc1,7.3,0,62,,,,,
Cc1nc2cccc(/C=C/c3ccccc3)n2c1C,5.5,,,0,0,,,
C(=C/c1cccn2c3c(nc12)CCC3)/c1ccccc1,5.2,,24,8,,,,
Cc1nc2c(/C=C\c3ccccc3)cccn2c1C,,76,83,86,37,62,74,ED50 (Canis familiaris [7]): 4.8 mg/kg; ED50 (Canis familiaris [8]): 0.7 mg/kg; inhibition in vivo at 2 mg/kg (Canis familiaris [10]): 25%
Cc1nc2c(/C=C\Cc3ccccc3)cccn2c1N,8.6,,52,,0,32,,
Cc1nc2c3c(ccn2c1CC#N)CCC(c1ccccc1)O3 (stereo not given),1.7,,,,,,,ED50 (Canis familiaris [11]): 0.06 mg/kg; ED50 (Canis familiaris [12]): 3.7 mg/kg
Cc1nc2c(OCc3ccccc3)cccn2c1C,10,,99,,0,90,26,
Cc1nc2c(/C=C/c3ccccc3)cccn2c1C,10.4,26,39,,,,3,
C/C(=C\c1ccccc1)c1cccn2c(C)c(C)nc12,5,44,71,,,,29,
CCc1c(C)nc2c(/C=C\c3ccccc3)cccn12,0.8,12,65,,,,21,
C/C(=C\c1cccn2c(C)c(C)nc12)c1ccccc1,,65,98,,17,72,37,
CCc1nc2c(/C=C\c3ccccc3)cccn2c1C,,42,96,,,,21,
Cc1nc2c(/C=C/Cc3ccccc3)cccn2c1CC#N,4,,,78,53,69,82,ED50 (Canis familiaris [7]): 4 mg/kg; inhibition in vivo at 0.1 mg/kg (Canis familiaris [13]): 9%; ED50 (Canis familiaris [8]): 1 mg/kg; inhibition in vivo at 2 mg/kg (Canis familiaris [10]): 43%
Cc1nc2c(/C=C\c3ccccc3)nccn2c1C,5.2,,74,0,,,0,
Cc1nc2c(C/C=C\c3ccccc3)cccn2c1N,6.4,,4,20,,,0,
Cc1nc2c(C/C=C/c3ccccc3)cccn2c1CC#N,12,,27,4,,,,
Cc1nc2c(/C=C/c3ccccc3)cccn2c1N,13,24,33,0,,,6,
Cc1nc2c(/C=C\Cc3ccccc3)cccn2c1C,6.6,47,96,,13,24,54,
Cc1nc2c(C/C=C\c3ccccc3)cccn2c1C,5.5,,58,0,,,0,
Cc1nc2c(C#Cc3ccccc3)nccn2c1C,3.7,,0,0,,,11,
Cc1nc2cc(/C=C/c3ccccc3)ccn2c1C,,,40,0,,,0,
Cc1nc2c(/C=C\c3ccsc3)cccn2c1C,24,82,54,,38,64,79,ED50 (Canis familiaris [7]): 4.8 mg/kg; inhibition in vivo at 2 mg/kg (Canis familiaris [10]): 5%
Cc1nc2c(/C=C\c3ccccc3)cccn2c1N,23,62,83,67,,66,4,inhibition in vivo at 2 mg/kg (Canis familiaris [10]): 0%
Cc1nc2c(/C=C\c3ccccc3)cccn2c1CC#N,2,76,49,,0,79,41,
Cc1nc2c(/C=C/c3ccccc3)cccn2c1CC#N,3,0,18,18,,,2,
Cc1nc2c(CCc3ccccc3)cccn2c1N,,,,,,,,inhibition in vivo at 0.1 mg/kg (Canis familiaris [13]): 26%; ED50 (Canis familiaris [8]): 1 mg/kg; ED50 (Canis familiaris [14]): 6.7 mg/kg
Cc1nc2ccc(/C=C/c3ccccc3)cn2c1C,1.7,,55,0,,,0,
